Measurements: ChEMBL document CHEMBL4038338 (J Med Chem, 2017)
pIC50, pKi: −log10 of the molar value. Calls of active or inactive are those of the source. No cut-off for these calls is given here.

Legend:
[1] = Inhibition of human liver cathepsin L using Z-Phe-Arg-AMC as substrate by kinetic fluorescence assay
[2] = biological target: T1, Calpain-1 catalytic subunit (Homo sapiens, UniProt P07384); experiment: Inhibition of human erythrocytes calpain-1 using Suc-Leu-Tyr-AMC as substrate by kinetic fluorescence assay; settings: read-out: Ki
T1 sequence (P07384 whole entry): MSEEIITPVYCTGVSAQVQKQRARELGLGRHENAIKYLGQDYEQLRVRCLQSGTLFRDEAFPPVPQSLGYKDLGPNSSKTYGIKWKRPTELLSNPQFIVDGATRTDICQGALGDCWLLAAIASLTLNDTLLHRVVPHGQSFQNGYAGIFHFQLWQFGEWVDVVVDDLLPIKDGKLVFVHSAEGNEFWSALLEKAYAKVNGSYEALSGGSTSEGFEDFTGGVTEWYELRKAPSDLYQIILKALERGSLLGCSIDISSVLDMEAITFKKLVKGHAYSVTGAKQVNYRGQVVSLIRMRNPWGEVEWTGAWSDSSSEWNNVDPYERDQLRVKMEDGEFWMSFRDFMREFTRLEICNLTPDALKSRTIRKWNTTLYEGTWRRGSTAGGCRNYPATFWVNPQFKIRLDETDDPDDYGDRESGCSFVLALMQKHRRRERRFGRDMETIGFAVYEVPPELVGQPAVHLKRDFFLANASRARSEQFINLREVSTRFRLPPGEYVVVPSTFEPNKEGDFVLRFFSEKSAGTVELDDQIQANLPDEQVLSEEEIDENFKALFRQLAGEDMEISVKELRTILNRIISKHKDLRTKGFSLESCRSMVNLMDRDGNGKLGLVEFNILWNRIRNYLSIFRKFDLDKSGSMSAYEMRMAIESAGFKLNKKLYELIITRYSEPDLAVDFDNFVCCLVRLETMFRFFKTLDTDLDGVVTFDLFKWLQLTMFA

Cathepsin S = Cathepsin S (Homo sapiens, UniProt P25774); experiment: Inhibition of human cathepsin S expressed in Escherichia coli using Z-Val-Val-Arg-AMC as substrate by kinetic fluorescence assay
[3] = Selectivity ratio of Ki for human liver cathepsin B to Ki for human erythrocytes calpain-1
Homo sapiens [4] = species: Homo sapiens; experiment: Selectivity ratio of Ki for recombinant human procathepsin K expressed in Escherichia coli to Ki for human erythrocytes calpain-1
Summary of the method: (§1)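 Ki ratios from kinetic fluorescence assays. Cathepsins B (0.25 nM), L (1 nM), K (3 nM) and S (0.5 nM) in MES buffer at pH 6.0. All at room temperature; Ki by Cheng-Prusoff.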

[5] = Selectivity ratio of Ki for human liver cathepsin L to Ki for human erythrocytes calpain-1
Homo sapiens [6] = species: Homo sapiens; experiment: Selectivity ratio of Ki for recombinant human cathepsin S expressed in Escherichia coli to Ki for human erythrocytes calpain-1; summary of the method: as §1
[7] = biological target: T2, Calpain-1 catalytic subunit (Rattus norvegicus) (UniProt P97571); experiment: (§2) Inhibition of calpain-1 in rat hippocampal slices assessed as prevention of NMDA-induced spectrin cleavage preincubated for 30 mins followed by NMDA addition measured after 5 hrs by Western blot analysis
T2 sequence (whole entry): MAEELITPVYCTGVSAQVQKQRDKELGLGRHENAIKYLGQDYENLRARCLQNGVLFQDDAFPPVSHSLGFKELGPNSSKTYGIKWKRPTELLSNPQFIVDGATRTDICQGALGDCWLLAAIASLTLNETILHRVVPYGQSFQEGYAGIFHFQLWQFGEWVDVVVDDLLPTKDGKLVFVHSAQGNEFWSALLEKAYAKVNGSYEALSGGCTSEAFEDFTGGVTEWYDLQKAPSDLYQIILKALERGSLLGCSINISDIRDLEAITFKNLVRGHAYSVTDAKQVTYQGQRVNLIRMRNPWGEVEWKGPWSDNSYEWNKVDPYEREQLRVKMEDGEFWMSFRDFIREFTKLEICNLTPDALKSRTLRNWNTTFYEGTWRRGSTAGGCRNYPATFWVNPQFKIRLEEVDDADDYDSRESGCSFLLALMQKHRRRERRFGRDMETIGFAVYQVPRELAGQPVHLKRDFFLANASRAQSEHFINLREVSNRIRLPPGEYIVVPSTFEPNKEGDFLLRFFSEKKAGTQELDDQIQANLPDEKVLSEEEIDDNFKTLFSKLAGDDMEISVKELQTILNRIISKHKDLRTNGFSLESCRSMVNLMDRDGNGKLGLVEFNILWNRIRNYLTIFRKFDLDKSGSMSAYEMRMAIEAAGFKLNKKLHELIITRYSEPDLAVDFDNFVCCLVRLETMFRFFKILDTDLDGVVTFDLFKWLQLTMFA
Summary of the method: (§3)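 Organotypic rat hippocampal slice cultures kept 6–8 days in 2% serum medium; 30 min inhibitor pre-incubation, then 10 µM NMDA for 5 h at 34°C, 5% CO2. Slices lysed; 150/145 kDa spectrin breakdown products quantified by densitometric Western blot with anti-spectrin alpha chain antibody.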

[8] = biological target: T3, Calpain-1 catalytic subunit (Rattus norvegicus, UniProt P97571); experiment: as §2; summary of the method: as §3
T3 sequence (P97571 whole entry): T2 sequence (whole entry)

[9] = biological target: T4, Calpain-1 catalytic subunit (Homo sapiens) (UniProt P07384); experiment: Inhibition of human erythrocytes calpain-1 using Suc-Leu-Tyr-AMC as substrate in presence of up to 10 mM glutathione by kinetic fluorescence assay
T4 sequence (whole entry): T1 sequence (P07384 whole entry)

[10] = Thiol reactivity using recombinant human full length 13C-labeled La antigen (100 to 324 residues) expressed in Escherichia coli BL21(DE3) by ALARM NMR
Rattus norvegicus [11] = experiment: Neuroprotective activity in Wistar rat assessed as protection against scopolamine-induced cognitive impairment at 1 to 3 mg/kg, sc administered prior to scopolamine induction measured after 24 hrs; assay type: functional, organism-based
Summary of the method: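 Scopolamine 0.1 mg/kg s.c., with test compound given s.c. beforehand in ethanol/PEG400/water (20:30:50). Single step-through passive avoidance training: 2 min habituation in the lit compartment, then a 0.5 mA, 2 s footshock on entering the dark side. Latency to enter the dark compartment measured 24 h later; n=14–47/group.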

[12] = biological target: T2, Calpain-1 catalytic subunit (Rattus norvegicus); experiment: Inhibition of calpain-1 in rat hippocampal slices assessed as prevention of amyloid beta(1-42) globulomer-induced synaptic deficits at 10 nM co-administered with amyloid beta(1-42) globulomer […] by Schaffer collateral analysis; settings: in the assay text read “after 1 day” for “after 1 hr”
Summary of the method: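 Hippocampal slices from 9–10-day-old Wistar rats cultured 15–18 days; 82 nM Aβ1-42 globulomer added to medium 1 day before recording, with compound co-applied; vehicle-only group included. Slices moved to interface chamber perfused with aCSF ≥1 h before recording; input/output after Schaffer collateral stimulation; 2-way repeated-measures ANOVA, Holm-Sidak.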

Rattus norvegicus [13] = experiment: Neuroprotective activity in sc dosed Sprague-Dawley rat assessed as increase in microdialysate acetylcholine levels in medial prefrontal cortex measured every 20 mins by HPLC analysis; assay type: functional, organism-based
Summary of the method: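 Male Sprague-Dawley rats (290–320 g) implanted with medial prefrontal cortex microdialysis probes. Perfusion with Ringer solution containing 1 µM neostigmine at 1.5 µL/min. Twenty-minute fractions collected, six before and six after 1, 3 or 10 mg/kg s.c. (ethanol/PEG400/water vehicle). Acetylcholine measured by HPLC with an enzyme reactor and electrochemical detection, expressed as % of baseline.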

Rattus norvegicus [14] = experiment: Neuroprotective activity in Fisher rat assessed as effect on latency in rapid eye movement at 1 mg/kg administered via oral gavage measured for 8 hrs at the beginning of 12 hr light period by EEG analysis relative to control; assay type: functional
Summary of the method: (§4)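 Male Fisher rats (250–330 g) fitted with frontal/occipital EEG electrodes under ketamine/pentobarbital. Dosed by gavage in Cremophor EL/Capmul PG8 (20:80) just before recording. EEG recorded for 8 h from the start of the light period, without food or water. Crossover design with alternate treatment one week later; each animal served as its own control. Results as % of vehicle.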

Rattus norvegicus [15] = experiment: Neuroprotective activity in Fisher rat assessed as effect on rapid eye movement time at 3 mg/kg administered via oral gavage measured after 8 hrs at the beginning of 12 hr light period by EEG analysis relative to control; assay type: functional; summary of the method: as §4
Rattus norvegicus [16] = experiment: Neuroprotective activity in Fisher rat assessed as effect on latency in rapid eye movement at 3 mg/kg administered via oral gavage measured for 8 hrs at the beginning of 12 hr light period by EEG analysis relative to control; assay type: functional; summary of the method: as §4
Rattus norvegicus [17] = experiment: Neuroprotective activity in Fisher rat assessed as effect on rapid eye movement time at 10 mg/kg administered via oral gavage measured after 8 hrs at the beginning of 12 hr light period by EEG analysis relative to control; assay type: functional; summary of the method: as §4
Rattus norvegicus [18] = experiment: Neuroprotective activity in Fisher rat assessed as effect on latency in rapid eye movement at 10 mg/kg administered via oral gavage measured for 8 hrs at the beginning of 12 hr light period by EEG analysis relative to control; assay type: functional; summary of the method: as §4
[19] = biological target: T2, Calpain-1 catalytic subunit (Rattus norvegicus); experiment: Inhibition of calpain-1 in rat hippocampal slices assessed as prevention of NMDA-induced tau cleavage preincubated for 30 mins followed by NMDA addition measured after 5 hrs by Western blot analysis
Summary of the method: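 Same slice protocol: rat hippocampal organotypic cultures, 30 min inhibitor pre-incubation, 10 µM NMDA for 5 h at 34°C, 5% CO2; lysates probed by densitometric Western blot for the 17 kDa tau cleavage fragment using anti-Tau 1 antibody.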

Rattus norvegicus [20] = experiment: Neuroprotective activity in Fisher rat assessed as effect on rapid eye movement sleep pattern administered via oral gavage measured after 8 hrs at the beginning of 12 hr light period by EEG analysis; assay type: functional; summary of the method: as §4

Sequence of Cathepsin S (P25774 whole entry): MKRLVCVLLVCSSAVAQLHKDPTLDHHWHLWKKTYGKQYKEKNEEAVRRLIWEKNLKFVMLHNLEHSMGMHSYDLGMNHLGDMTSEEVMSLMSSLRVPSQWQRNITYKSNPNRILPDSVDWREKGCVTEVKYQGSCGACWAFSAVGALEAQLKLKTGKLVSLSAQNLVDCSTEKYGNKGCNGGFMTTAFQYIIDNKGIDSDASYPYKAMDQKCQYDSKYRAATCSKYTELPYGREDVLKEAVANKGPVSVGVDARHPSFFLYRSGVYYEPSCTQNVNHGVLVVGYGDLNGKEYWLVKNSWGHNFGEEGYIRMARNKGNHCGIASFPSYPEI

## NC(=O)C(=O)C(Cc1ccccc1)NC(=O)c1cccnc1N1CCC(c2ccccc2)C1 (configuration not stated)
[1]
  pKi: 7.41
[2]
  pKi: 6.90
Cathepsin S
  pKi: 5.75

## NC(=O)C(=O)C(Cc1ccccc1)NC(=O)c1cccnc1-n1ccc(-c2cccc(C(F)(F)F)c2)n1 (configuration not stated)
[2]
  pKi: 7.40
[3]
  Ratio Ki: 17
Homo sapiens [4]
  Ratio Ki: 28
[5]
  Ratio Ki: >300
Homo sapiens [6]
  Ratio Ki: > 500
[7]
  fIC50: 155 nM
[8]
  pIC50: 5.29
[9]
  inhibition: Active
[10]
  Thiol reactivity: Metabolite not detected

## NC(=O)C(=O)C(Cc1ccccc1)NC(=O)c1cccnc1-n1ccc(-c2ccc(F)cc2)n1 (configuration not stated)
Rattus norvegicus [11]
  Activity: Active
[2]
  pKi: 7.47
[7]
  fIC50: 41 nM
[8]
  pIC50: 6.23
[12]
  inhibition: Active
Rattus norvegicus [13]
  Activity: Dose-dependent effect
Rattus norvegicus [14]
  Activity: 100%
Rattus norvegicus [15]
  Activity: 131%
Rattus norvegicus [16]
  Activity: 99%
Rattus norvegicus [17]
  Activity: 125%
Rattus norvegicus [18]
  Activity: 80%
[9]
  inhibition: Active
[19]
  fIC50: 46 nM
Rattus norvegicus [20]
  Activity: Dose-dependent effect

## CCN(CC)Cc1ccc(/C=C/c2ncccc2C(=O)NC(Cc2ccccc2)C(=O)C(N)=O)cc1 (configuration not stated)
[1]
  pKi: 6.69
[2]
  pKi: 6.96
Cathepsin S
  pKi: < 5.00

## CCN(CC)Cc1ccc(-c2ccn(-c3ncccc3C(=O)NC(Cc3ccccc3)C(=O)C(N)=O)n2)cc1 (configuration not stated)
[2]
  pKi: 7.00
[3]
  Ratio Ki: <1
Homo sapiens [4]
  Ratio Ki: < 1
[5]
  Ratio Ki: 3
Homo sapiens [6]
  Ratio Ki: 69
[8]
  pIC50: < 5.00
[9]
  inhibition: Active
[10]
  Thiol reactivity: Metabolite not detected

## NC(=O)C(=O)C(Cc1ccccc1)NC(=O)c1cccnc1-n1ccc(-c2ccccc2)n1 (configuration not stated)
[2]
  pKi: 7.74
[7]
  fIC50: 39 nM
[8]
  pIC50: 6.01
[9]
  inhibition: Active

## NC(=O)C(=O)C(Cc1ccccc1)NC(=O)c1cccnc1N1CCN(c2ccccc2)CC1 (configuration not stated)
[1]
  pKi: 6.31
[2]
  pKi: 6.60
Cathepsin S
  pKi: 5.14

## NC(=O)C(=O)C(Cc1ccccc1)NC(=O)c1cccnc1-n1cc2ccccc2n1 (configuration not stated)
[2]
  pKi: 7.34
[3]
  Ratio Ki: 6
Homo sapiens [4]
  Ratio Ki: 6
[5]
  Ratio Ki: 124
Homo sapiens [6]
  Ratio Ki: 51
[7]
  fIC50: 288 nM
[8]
  pIC50: 5.49
[9]
  inhibition: Active
[10]
  Thiol reactivity: Metabolite not detected

## CN1CCC(c2ccn(-c3ncccc3C(=O)NC(Cc3ccccc3)C(=O)C(N)=O)n2)CC1 (configuration not stated)
[2]
  pKi: 6.84
[3]
  Ratio Ki: 2
Homo sapiens [4]
  Ratio Ki: 1
[5]
  Ratio Ki: 2
Homo sapiens [6]
  Ratio Ki: 89
[9]
  inhibition: Active
[10]
  Thiol reactivity: Metabolite not detected

## NC(=O)C(=O)C(Cc1ccccc1)NC(=O)c1cccnc1-c1nc(-c2ccccc2)cs1 (configuration not stated)
[2]
  pKi: 6.63
[3]
  Ratio Ki: 10
Homo sapiens [4]
  Ratio Ki: 11
[5]
  Ratio Ki: 37
Homo sapiens [6]
  Ratio Ki: 105
[9]
  inhibition: Active
[10]
  Thiol reactivity: Metabolite not detected
